Laboratory results from PubChem BioAssay AID720543 (The Scripps Research Institute Molecular Screening Center, 2013).
“And” between values parts separate entries of the source, which are not always exact repeats. Identical values can stand only once. Screen size: about 370,000 compounds; about 2,000 (0.54%) were called active.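 The calls were made as follows: active = inhibition exceeding the mean over every tested compound plus 3 SD (cut at about 30% in these data); inactive = the rest.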 Only a selection was taken, and actives are over-represented in it overall. More than one record can exist for a structure, and the calls need not agree.

target: (Lyso)-N-acylphosphatidylethanolamine lipase (Mus musculus) (UniProt Q8VD66); test: mouse ABHD4 hydrolase activity blockers – biochemical, fluorescence polarization, primary screen (AID 720543); conditions: purified mABHD4, FP-Rh probe fluorescence polarization; at 8.92 µM; stronger effect = higher value;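 also: 0% = plate median of compound wells and 100% = S159A mutant with DMSO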
Sequence (Q8VD66 whole entry, looked up): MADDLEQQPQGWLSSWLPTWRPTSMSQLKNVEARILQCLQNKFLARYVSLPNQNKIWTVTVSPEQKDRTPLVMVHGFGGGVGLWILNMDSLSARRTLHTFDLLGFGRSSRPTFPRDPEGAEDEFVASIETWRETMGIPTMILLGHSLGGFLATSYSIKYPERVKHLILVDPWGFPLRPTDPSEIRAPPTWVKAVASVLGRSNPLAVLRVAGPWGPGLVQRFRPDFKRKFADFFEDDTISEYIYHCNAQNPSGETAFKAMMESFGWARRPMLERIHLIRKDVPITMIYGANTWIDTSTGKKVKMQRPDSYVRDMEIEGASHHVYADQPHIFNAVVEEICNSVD
Procedure, shortened: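 Assay system: Wild-type mouse ABHD4 protein | Medium: HEPES pH 7.0 buffer, 150 mM NaCl, 0.01% Pluronic F-127 | Incubation: Enzyme–compound pre-incubation 45 min, then probe 60 min, both 25 °C | Technique: Fluorescence polarization with parallel and perpendicular emission, 525/598 nm | Evaluation: % inhibition of FP-Rh probe binding versus controls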

| Structure (SMILES) | inhibition |
| --- | --- |
| COC(=O)C1CN(CC(C)C)CCS(=O)(=O)N1Cc1ccc(F)cc1 (centres undefined) | 0.68% (inactive) |
| C=C1c2c(Cl)ccc(O)c2C(O)=C2C(=O)[C@]3(O)C(O)=C(C(N)=O)C(=O)[C@@H](N(C)C)[C@@H]3[C@@H](O)C12 (some centres undefined) | 69.7% (active) |
| N#Cc1ccc(OC[C@@H](O)CN2CCC(C(O)(c3ccccc3)c3ccccc3)CC2)c(F)c1 | 3.13% (inactive) |
| CCOC(=O)c1csc(NC(=O)C2CCCN(S(=O)(=O)c3ccc(Cl)s3)C2)n1 (centres undefined) | -51.6% (inactive) |
| Clc1ccc(-n2c(SC/C=C/c3ccccc3)nnc2-c2ccco2)cc1 | -10.5% (inactive) |
| COC(=O)[C@]12C[C@H](CC(=O)NCC34CC5CC(CC(C5)C3)C4)C(=O)N(Cc3ccc(Cl)cc3Cl)C1=C[C@H](COCc1ccccc1)O[C@@H]2C | 2.69% (inactive) |
| Cc1cccc(C)c1NC(=O)CS(=O)CC(=O)N1CCN(c2ccccc2)CC1 (centres undefined) | -7.61% (inactive) |
| COC(=O)[C@]12C[C@H](CC(=O)NCc3ccccc3)C(=O)N(CCc3ccc(OC)c(OC)c3)C1=C[C@H](C(C)(C)C)O[C@@H]2C | 4.6% (inactive) |
| CCOc1cc(/C=C2/N=C(c3ccc(C(C)(C)C)cc3)OC2=O)cc(Cl)c1OS(C)(=O)=O | 37.3% (active) |
| COc1ccc(C2Nc3ccccc3C(=O)N2Cc2cccs2)cc1COc1c(C)cccc1C (centres undefined) | -15.8% (inactive) |
| Cc1ccccc1NC(=O)C1CCN(c2ncccn2)CC1 | -7.6% (inactive) |
| Cc1cccnc1C(NC(=O)C1CCN(Cc2ccc(Cl)c(Cl)c2)CC1)c1ccc(Cl)cc1 (centres undefined) | -1.83% (inactive) |
| COC(=O)[C@@]12CCCCC=C1N(CCc1ccc(Cl)cc1)C(=O)[C@H]2CC(=O)NCc1ccc(OC)c(OC)c1 | -1.49% (inactive) |
| CCc1ccc(-c2nn(-c3ccccc3)cc2CSC(=N)N)cc1 | 52.2% (active) |
| Cc1ccc(S(=O)(=O)N[C@H](CO)C(C)C)cc1 | -3.46% (inactive) |
| CSc1nc2sc3c(c2c(=O)[nH]1)CCc1ccccc1-3 | 4.16% (inactive) |
| CC1CN(C(=O)c2cccc(NS(=O)(=O)c3ccc(Br)cc3)c2)CC(C)O1 (centres undefined) | 3.29% (inactive) |
| O=c1ccc2c(-c3ccccc3S(=O)(=O)O)c3ccc(O)c(O)c3oc-2c1O | 34% (active) |
| Nc1[nH]c(C(=O)c2ccccc2)c(-c2ccncc2)c1C(=O)NCc1cccc2ccccc12 | -0.51% (inactive) |
| Cc1cc(=O)n2[nH]c(-c3sccc3-n3c(C)ccc3C)cc2n1 | 16.4% (inactive) |
| CCCN1C(=O)c2[nH]nc(-c3ccccc3)c2C1c1ccccc1 (centres undefined) | -7.15% (inactive) |

| Structure (SMILES) | inhibition |
| --- | --- |
| Cc1ccc(S(=O)(=O)N2CCOCC2)cc1NC(=O)c1ccncc1 | -3.76% (inactive) |
| CC(=O)N1N=C(c2ccncc2)OC1(Cc1ccccc1)Cc1ccccc1 | -3.49% (inactive) |
| COCCCNC(NC(=O)c1ccc(C)cc1)C(Cl)(Cl)Cl (centres undefined) | -5.04% (inactive) |
| COc1ccc(C(CC(=O)c2ccccc2)S(=O)(=O)c2ccccc2)cc1 (centres undefined) | -2.98% (inactive) |
| CCOc1ccc2nc(NCCNC(=O)C(C)(C)C)c(C)cc2c1 | -2.62% (inactive) |
| Clc1ccc(C2=CSC3=Nc4cccc5cccc(c45)N23)cc1 | 38.4% (active) |
| Cc1ccc(NS(=O)(=O)c2ccc(N/N=C/c3ccccc3OCC(=O)O)c([N+](=O)[O-])c2)c(C)c1 | 52.1% (active) |
| CCOc1ccc(/C(O)=C2\C(=O)C(=O)N(c3ccc(OC)cc3)C2c2ccccc2[N+](=O)[O-])cc1 (centres undefined) | 5.37% (inactive) |
| Cc1cc(NS(=O)(=O)c2ccc(NC(=O)CSc3nnc(SCc4ccc(F)cc4)s3)cc2)nc(C)n1 | -21.5% (inactive) |
| Nc1ccc(Nc2ccccc2)cc1 | 46.5% (active) |
| O=C(CSc1nnc(-c2cccc(Cl)c2)n1Cc1ccco1)Nc1ccc(OCc2ccccc2)cc1 | 4.02% (inactive) |
| CC(=O)O[C@@]1(C(C)=O)CCC2[C@H]3C=C(C)C4=CC(=O)CC[C@@]4(C)C3CC[C@]21C (some centres undefined) | 5.34% (inactive) |
| CC1(C)CC(=O)C(C2c3ccccc3S(=O)(=O)c3ccccc32)C(=O)C1 | 0.77% (inactive) |
| Cc1cccc(-n2cnc(C(=O)Nc3cccnc3)c2)n1 | -2.09% (inactive) |
| O=C(COC(=O)c1ncc(Cl)c(Cl)c1Cl)NC1CCS(=O)(=O)C1 (centres undefined) | 2.44% (inactive) |
| O=C(c1ccc2c(c1)N(Cc1ccc(F)cc1)C(=O)CS2)N1CCOCC1 | -7.7% (inactive) |
| O=C(CCCc1ccccc1)NCc1ccccc1 | -1.11% (inactive) |
| FC(F)(F)c1cccc(NC(=S)OC2CCC23CCC(c2ccccc2)CC3)c1 (centres undefined) | -21.8% (inactive) |
| CCOc1ccc(Br)cc1CSC(=N)N | 4.65% (inactive) |
| CCCC(=O)N1CCC1(C)C(=O)NS(=O)(=O)c1ccc(Cl)cc1 (centres undefined) | -1.74% (inactive) |
| Cc1cc(C(=O)N/N=C/c2ccc(O)c([N+](=O)[O-])c2)c(C)n1-c1ccc(F)cc1 | 37.5% (active) |

| Structure (SMILES) | inhibition |
| --- | --- |
| O=C(OCC#CCSc1nnc(-c2ccco2)o1)c1ccc(F)cc1 | -9.72% (inactive) |
| CCCCN1C(=O)/C(=C2/C=CC=CN2C)SC1=S | 4.21% (inactive) |
| CCC[C@H]1C(=O)CC[C@@]23CCCN2C(=O)CCC[C@@H]13 | -0.16% (inactive) |
| COC(=O)[C@H](C(C)C)N1CCc2nnn(Cc3ccc(C)cc3)c2-c2ccccc2S1(=O)=O | 8.58% (inactive) |
| COCC(=O)Nc1c(C(=O)N2CCCC2)oc2ccccc12 | -0.25% (inactive) |
| O=C(N[C@@H]1C/C=C\C[C@@H](CC(=O)N(CCO)Cc2ccccc2)C(=O)N[C@H](Cc2ccccc2)COC1=O)OCC1c2ccccc2-c2ccccc21 | 7.4% (inactive) |
| COc1ccc(Br)cc1/C=N/Nc1ccc(Cl)c(C(=O)O)c1 | 40.3% (active) |
| Cc1ccc(NC2CCCN(C(=O)CCC3(C)CC3)C2)cc1C (centres undefined) | 8.21% (inactive) |
| Oc1ccc(N=Cc2c(O)ccc3ccccc23)cc1 | 51.1% (active) |
| COC(=O)CC1CCc2cc(C)cc(C(CC(C)C)NC(=O)[C@H](CC(C)C)NC(=O)OCc3ccccc3)c2O1 (some centres undefined) | 1.24% (inactive) |
| COC(=O)C1=C(C)N(Cc2ccc(C(F)(F)F)cc2)C(=NCc2ccccc2)NC1c1ccccc1C(F)(F)F (centres undefined) | 6.99% (inactive) |
| CS(=O)(=O)N1CCCC(C(=O)Nc2ccccc2C(F)(F)F)C1 (centres undefined) | -11.1% (inactive) |
| O=[N+]([O-])c1cc(Cl)cc(/C=N/NC(=S)Nc2cc(S(=O)(=O)N3CCOCC3)ccc2Cl)c1O | 32.2% (active) |
| COC(=O)Cc1cc(=O)oc2c(C)c(O)ccc12 | -0.82% (inactive) |
| COCCNC(=O)c1cc2c(Br)ccc(Br)c2nc1N | -4.62% (inactive) |
| NNc1nc2c(Cl)cccc2s1 | 70.2% (active) |
| COC(=O)C[C@@H]1CC[C@@H]2[C@H](COc3ccc(NC(=O)c4cccc(F)c4)cc3C(=O)N2C)O1 | -0.54% (inactive) |
| COC(=O)C1CCCCN1C(=O)c1ccc(OC2CCN(C(C)=O)CC2)c(OC)c1 (centres undefined) | -4.35% (inactive) |
| CCOC(=O)C1(Cc2ccccc2)CCN(Cc2cn(C(C)=O)c3ccccc23)CC1 | -1.19% (inactive) |
| C=CCN1C(C(=O)OC)CN(Cc2cn(Cc3ccccc3)nn2)CCS1(=O)=O (centres undefined) | -0.95% (inactive) |
| CCN1C(=O)/C(=C2/Sc3ccccc3N2CCCS(=O)(=O)O)SC1=S | 9.75% (inactive) and 31.2% (active) |

| Structure (SMILES) | inhibition |
| --- | --- |
| CN(C)c1ccc(N/C=C/C(=O)C(F)(F)F)cc1 | 49.4% (active) |
| O=C1C(=O)N(Cc2ccc(-c3ccsc3)cc2)c2ccc(OC(F)(F)F)cc21 | 1.83% (inactive) |
| COC(=O)[C@]12C[C@H](CC(=O)NCc3cccc4ccccc34)C(=O)N(CCc3ccc(OC)c(OC)c3)C1=C[C@H](C1CCCC1)O[C@@H]2C | -10.3% (inactive) |
| Cc1coc2c(O)cc3c(c12)OC1(N2CCCCC2)C(=O)NCCCC31 (centres undefined) | 35.3% (active) |
| CCCNC(=O)Nc1ccc2c(c1)C(=O)N(C)[C@H]1CC[C@H](CC(=O)NCC3CCCCC3)O[C@@H]1CO2 | 12.2% (inactive) |
| COc1cc(C(=O)Nn2c(O)c(C3=c4ccccc4=NC3=O)sc2=S)ccc1O | 57.7% (active) |
| CN(CCO)c1cccc2c1S(=O)(=O)N(Cc1cn(Cc3ccc(C(F)(F)F)cc3)nn1)Cc1ccccc1O2 | 1.41% (inactive) |
| COC(=O)c1ccc(COc2cc([N+](=O)[O-])cc3cccnc23)cc1 | 6.05% (inactive) |
| C=CCN1C(=O)[C@@H](CC(=O)NCCCOCCCC)[C@]2(C(=O)OCC)CCCCC/C=C/12 | -1.53% (inactive) |
| CCOC(=O)C[C@H]1c2ccc(C(F)(F)F)cc2S(=O)(=O)N1c1ccccc1 | -6.24% (inactive) |
| CCOC(=O)/C=C/c1ccc(C(F)(F)F)cc1S(=O)(=O)NC(C)(C)C | -26.5% (inactive) |
| Cc1ccc(-c2nc(C3CCCN(S(=O)(=O)c4ccc(Br)s4)C3)no2)cc1 (centres undefined) | 7.38% (inactive) |
| Cc1ccc(CN2CCCCC(NC(=O)C3CCCCC3)C2=O)cc1 (centres undefined) | -4.62% (inactive) |
| CC(C)C(C#CC1CC1)N(Cc1ccc2c(c1)OCO2)C(N)=NC(=O)/C=C/c1cccc(C(F)(F)F)c1 (centres undefined) | 4.25% (inactive) |
| CC(CNc1ccc([N+](=O)[O-])c2cccnc12)Nc1c([N+](=O)[O-])cc(C(F)(F)F)cc1[N+](=O)[O-] (centres undefined) | 3.66% (inactive) |
| COc1cc(/C(=C/c2ccccc2)c2ccccc2)c2c(c1)oc1ccccc12 | -1.7% (inactive) |
| CC(=O)c1ccc(S(=O)(=O)NCC2CCN(C(=O)C(=O)c3cccs3)CC2)cc1 | -4.2% (inactive) |
| O=c1c2ccccc2ccc2ccc(P(=O)(O)O)cc12 | 12% (inactive) |
| COc1ccc(C)cc1NC(=O)c1[nH]c(C)c(C(C)=O)c1C | -2.22% (inactive) |
| Cc1cc2nc3c(=O)[nH]c(=O)nc-3n(C[C@H](O)[C@H](O)[C@H](O)CO)c2cc1C | 15.4% (inactive) |
| CCOC(=O)[C@]12CCCC3=C1N(CCC3)C(=O)[C@@H](CC(=O)NCC13CC4CC(CC(C4)C1)C3)C2 | 3.95% (inactive) |
